Molecular target: T1, KDM4A S288A mutant (Homo sapiens, UniProt O75164, S288A)
T1 sequence (O75164 1-1064 S288A): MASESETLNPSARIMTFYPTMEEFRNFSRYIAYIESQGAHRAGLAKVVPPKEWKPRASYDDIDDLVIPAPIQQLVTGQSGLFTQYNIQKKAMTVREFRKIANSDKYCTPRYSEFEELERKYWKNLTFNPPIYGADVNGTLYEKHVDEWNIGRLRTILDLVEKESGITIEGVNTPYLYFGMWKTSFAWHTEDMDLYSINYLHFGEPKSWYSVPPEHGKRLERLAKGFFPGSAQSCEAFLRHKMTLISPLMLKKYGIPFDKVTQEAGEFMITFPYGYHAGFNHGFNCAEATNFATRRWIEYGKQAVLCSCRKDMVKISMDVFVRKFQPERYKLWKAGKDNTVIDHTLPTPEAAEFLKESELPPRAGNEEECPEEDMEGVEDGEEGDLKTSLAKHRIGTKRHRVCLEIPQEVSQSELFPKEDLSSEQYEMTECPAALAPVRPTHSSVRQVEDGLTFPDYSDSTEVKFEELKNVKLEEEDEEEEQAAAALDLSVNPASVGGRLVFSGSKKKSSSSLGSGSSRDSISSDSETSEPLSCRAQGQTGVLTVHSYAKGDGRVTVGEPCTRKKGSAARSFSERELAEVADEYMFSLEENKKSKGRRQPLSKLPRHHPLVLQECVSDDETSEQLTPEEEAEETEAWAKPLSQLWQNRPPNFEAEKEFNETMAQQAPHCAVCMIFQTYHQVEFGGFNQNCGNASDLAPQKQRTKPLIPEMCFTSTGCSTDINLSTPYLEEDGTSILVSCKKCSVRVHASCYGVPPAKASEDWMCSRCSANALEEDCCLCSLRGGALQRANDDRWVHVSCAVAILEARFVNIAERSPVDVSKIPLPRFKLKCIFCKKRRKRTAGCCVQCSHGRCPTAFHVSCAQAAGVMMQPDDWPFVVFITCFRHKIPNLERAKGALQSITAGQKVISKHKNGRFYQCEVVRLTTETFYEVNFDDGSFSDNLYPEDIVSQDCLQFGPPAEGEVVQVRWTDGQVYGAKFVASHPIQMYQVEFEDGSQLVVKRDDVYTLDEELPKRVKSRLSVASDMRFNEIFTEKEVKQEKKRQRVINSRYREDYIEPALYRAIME
Experiment: MALDI demethylase assay, H3K9me3 substrate peptide, S288A mutant
Type: biochemical
In short: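 KDM4A mutant demethylation of H3K9me3 peptide, read by MALDI-MS and expressed as % inhibition of demethylase activity, with wild type and the four active-site mutants run under the same conditions. The 2KG cofactor was cut from the 1 mM of the initial activity assay to 50 μM, about 3–4-fold above the enzymes' 2KG KM. KM came from an FDH/NAD+-coupled NADH fluorescence assay.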

[1] = scaffold test under the optimized assay conditions (50 μM 2KG), Figure S7

inhibition of demethylase activity (100 μM compound, 50 μM 2KG, MALDI-MS) | inhibition of demethylase activity [1] | Structure (SMILES)
significantly inhibited | inhibited | O=C(O)CNC(=O)C(=O)O [compound 2, N-oxalylglycine]
– | inhibited | O=C(O)c1ccc(O)c2ncccc12 [IOX1, 5-carboxy-8-hydroxyquinone]
